ChEMBL document CHEMBL5303300, “EUbOPEN Chemogenomics Library - Multiplex” (2023)
“And” between values parts separate entries of the source, which are not always exact repeats. Identical values can stand only once.

System: U2OS
Assay: Multiplex assay against U2OS
Format: toxicity, cell-based
Conditions: human, number of replicates 2
Summary of the method: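 Per cents of healthy-nucleus cells form the tubulin, mitochondrial-mass and membrane-permeability phenotype values. Live cells were stained at seeding with Hoechst33342, BioTracker Green Microtubule Cytoskeleton Dye, MitoTracker Red and Annexin V Alexa Fluor 680. After compound addition they were imaged on a CQ1 microscope at 37°C and 5% CO2, and CellPathfinder machine-learning gating split them into Hoechst high-intensity objects or normal cells, normal cells into healthy, pyknosed or fragmented nuclei, and pyknosed cells into mitotic or apoptotic.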

[1] = 12 h, 1 µM, compound concentration 1 uM
[2] = 12 h, 10 µM, compound concentration 10 uM
[3] = 24 h, 1 µM, compound concentration 1 uM
[4] = 24 h, 10 µM, compound concentration 10 uM
[5] = 48 h, 1 µM, compound concentration 1 uM
[6] = 48 h, 10 µM, compound concentration 10 uM

Cl.Clc1ccc2nsnc2c1NC1=NCCN1 [TIZANIDINE HYDROCHLORIDE]
Population Apoptotic (%) [1]: 50% and 55% | Population Fragmented Nuclei (%) [1]: 14% and 4% | Population Healthy Nuclei (%) [1]: 75% and 86% | Population Hoechst High Intensity Objects (%) [1]: 0% | Population Membrane Permeable-Phenotype (%) [1]: 0% and 1% | Population Mitochondria Different-Phenotype (%) [1]: 3% and 0% | Population Mitotic Cells (%) [1]: 50% and 44% | Population Normal (%) [1]: 100% | Population Pyknosed Nuclei (%) [1]: 9% | Population Tubulin-Different-Phenotype (%) [1]: 100% and 96% | Population Fragmented Nuclei (%) [2]: 7% and 4% | Population Healthy Nuclei (%) [2]: 89% and 87% | Population Hoechst High Intensity Objects (%) [2]: 0% | Population Membrane Permeable-Phenotype (%) [2]: 2% and 0% | Population Mitochondria Different-Phenotype (%) [2]: 0% | Population Normal (%) [2]: 100% | Population Pyknosed Nuclei (%) [2]: 2% and 8% | Population Tubulin-Different-Phenotype (%) [2]: 68% and 97% | Population Apoptotic (%) [3]: 100% and 58% | Population Fragmented Nuclei (%) [3]: 8% and 3% | Population Healthy Nuclei (%) [3]: 85% and 89% | Population Hoechst High Intensity Objects (%) [3]: 1% and 0% | Population Membrane Permeable-Phenotype (%) [3]: 1% | Population Mitochondria Different-Phenotype (%) [3]: 0% and 1% | Population Normal (%) [3]: 98% and 100% | Population Pyknosed Nuclei (%) [3]: 6% and 7% | Population Tubulin-Different-Phenotype (%) [3]: 100% and 95% | Population Fragmented Nuclei (%) [4]: 10% and 2% | Population Healthy Nuclei (%) [4]: 89% and 92% | Population Hoechst High Intensity Objects (%) [4]: 0% | Population Membrane Permeable-Phenotype (%) [4]: 0% and 1% | Population Mitochondria Different-Phenotype (%) [4]: 0% | Population Normal (%) [4]: 100% | Population Pyknosed Nuclei (%) [4]: 0% and 5% | Population Tubulin-Different-Phenotype (%) [4]: 77% and 96% | Population Apoptotic (%) [5]: 40% | Population Fragmented Nuclei (%) [5]: 11% | Population Healthy Nuclei (%) [5]: 78% | Population Hoechst High Intensity Objects (%) [5]: 1% | Population Membrane Permeable-Phenotype (%) [5]: 3% | Population Mitochondria Different-Phenotype (%) [5]: 0% | Population Mitotic Cells (%) [5]: 60% | Population Normal (%) [5]: 98% | Population Pyknosed Nuclei (%) [5]: 10% | Population Tubulin-Different-Phenotype (%) [5]: 97% | Total Cell Count [5]: 99 | Population Apoptotic (%) [6]: 88% and 38% | Population Fragmented Nuclei (%) [6]: 4% and 2% | Population Healthy Nuclei (%) [6]: 84% and 92% | Population Hoechst High Intensity Objects (%) [6]: 0% | Population Membrane Permeable-Phenotype (%) [6]: 2% and 0% | Population Mitochondria Different-Phenotype (%) [6]: 0% | Population Normal (%) [6]: 100% | Population Pyknosed Nuclei (%) [6]: 10% and 4% | Population Tubulin-Different-Phenotype (%) [6]: 72% and 99%

CCOC(=O)Nc1cc(-c2ccc(C)c(NS(C)(=O)=O)c2)nn2c(C)nnc12
Population Apoptotic (%) [2]: 54% and 50% and 20% | Population Healthy Nuclei (%) [2]: 66% and 75% and 76% and 53% | Population Hoechst High Intensity Objects (%) [2]: 0% | Population Membrane Permeable-Phenotype (%) [2]: 3% and 0% and 5% | Population Mitochondria Different-Phenotype (%) [2]: 3% [middle of 4 runs] | Population Mitotic Cells (%) [2]: 45% and 50% and 80% | Population Normal (%) [2]: 100% | Population Pyknosed Nuclei (%) [2]: 24% and 19% and 17% and 15% | Population Tubulin-Different-Phenotype (%) [2]: 59% [middle of 4 runs] | Population Apoptotic (%) [4]: 70% and 65% and 53% and 66% | Population Healthy Nuclei (%) [4]: 59% and 69% and 67% and 50% | Population Hoechst High Intensity Objects (%) [4]: 0% | Population Membrane Permeable-Phenotype (%) [4]: 6% [middle of 4 runs] | Population Mitotic Cells (%) [4]: 29% and 35% and 46% and 33% | Population Normal (%) [4]: 100% and 99% | Population Pyknosed Nuclei (%) [4]: 20% [middle of 4 runs] | Population Tubulin-Different-Phenotype (%) [4]: 71% [middle of 4 runs] | Population Apoptotic (%) [6]: 85% and 72% and 76% | Population Fragmented Nuclei (%) [6]: 30% and 20% and 18% | Population Healthy Nuclei (%) [6]: 30% and 33% and 51% | Population Hoechst High Intensity Objects (%) [6]: 0% and 3% | Population Mitochondria Different-Phenotype (%) [6]: 9% and 0% and 3% | Population Mitotic Cells (%) [6]: 14% and 27% and 23% | Population Normal (%) [6]: 100% and 96% and 99% | Population Pyknosed Nuclei (%) [6]: 38% and 45% and 27% and 29%

O=C1NC(=NCc2cccs2)SC1=Cc1ccc2ncccc2c1
Population Apoptotic (%) [1]: 100% and 60% | Population Healthy Nuclei (%) [1]: 68% and 89% | Population Hoechst High Intensity Objects (%) [1]: 0% | Population Membrane Permeable-Phenotype (%) [1]: 0% and 1% | Population Mitochondria Different-Phenotype (%) [1]: 0% and 1% | Population Normal (%) [1]: 100% | Population Pyknosed Nuclei (%) [1]: 9% and 6% | Population Tubulin-Different-Phenotype (%) [1]: 59% and 88% | Population Apoptotic (%) [2]: 71% and 81% | Population Healthy Nuclei (%) [2]: 57% and 85% | Population Hoechst High Intensity Objects (%) [2]: 0% | Population Membrane Permeable-Phenotype (%) [2]: 5% and 7% | Population Mitochondria Different-Phenotype (%) [2]: 0% and 4% | Population Mitotic Cells (%) [2]: 28% and 18% | Population Normal (%) [2]: 100% | Population Pyknosed Nuclei (%) [2]: 21% and 8% | Population Tubulin-Different-Phenotype (%) [2]: 31% and 33% | Population Apoptotic (%) [3]: 63% and 61% | Population Fragmented Nuclei (%) [3]: 11% and 4% | Population Healthy Nuclei (%) [3]: 66% and 89% | Population Hoechst High Intensity Objects (%) [3]: 0% | Population Membrane Permeable-Phenotype (%) [3]: 5% and 0% | Population Mitochondria Different-Phenotype (%) [3]: 0% | Population Mitotic Cells (%) [3]: 36% and 38% | Population Normal (%) [3]: 100% | Population Tubulin-Different-Phenotype (%) [3]: 67% and 82% | Population Apoptotic (%) [4]: 100% and 75% | Population Healthy Nuclei (%) [4]: 56% and 79% | Population Hoechst High Intensity Objects (%) [4]: 0% | Population Membrane Permeable-Phenotype (%) [4]: 0% and 3% | Population Mitochondria Different-Phenotype (%) [4]: 0% and 4% | Population Mitotic Cells (%) [4]: 0% and 25% | Population Normal (%) [4]: 100% | Population Pyknosed Nuclei (%) [4]: 26% and 15% | Population Tubulin-Different-Phenotype (%) [4]: 26% and 41% | Population Apoptotic (%) [5]: 92% and 73% | Population Healthy Nuclei (%) [5]: 57% and 88% | Population Hoechst High Intensity Objects (%) [5]: 0% | Population Membrane Permeable-Phenotype (%) [5]: 4% and 2% | Population Mitochondria Different-Phenotype (%) [5]: 0% | Population Normal (%) [5]: 100% | Population Tubulin-Different-Phenotype (%) [5]: 70% and 90% | Population Apoptotic (%) [6]: 84% | Population Fragmented Nuclei (%) [6]: 17% and 12% | Population Healthy Nuclei (%) [6]: 36% and 60% | Population Hoechst High Intensity Objects (%) [6]: 2% and 0% | Population Membrane Permeable-Phenotype (%) [6]: 6% and 4% | Population Mitotic Cells (%) [6]: 15% | Population Normal (%) [6]: 97% and 100% | Population Pyknosed Nuclei (%) [6]: 46% and 26% | Population Tubulin-Different-Phenotype (%) [6]: 60% and 55%
